Measured values taken from publication PMC8320078 (ACS Omega, 2021).

Experiments:
FRAP assay = conditions: isolated compounds; mean ± SD
Outline: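 FRAP: Fe3+ is reduced to Fe2+, which TPTZ chelates to form the Fe2+-TPTZ complex. Activity of isolated compounds was read from a trolox standard curve (7.78–1000 μM) and expressed as μM TE/mM. Quercetin and ascorbic acid were positive controls, MeOH the negative control. Triplicate runs (n = 3); mean ± SD.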

ABTS assay = conditions: isolated compounds; mean ± SD
Outline: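 ABTS radical-scavenging capacity of isolated compounds, from a modified literature method. Activity was read from a trolox calibration curve (7.78–1000 μM) and expressed as trolox equivalents (μM TE/mM). Ascorbic acid and quercetin served as positive controls, MeOH as negative control. Each sample was run in triplicate (n = 3); values are mean ± SD.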

DPPH assay = conditions: mean ± SD; for DPPH assay TEAC: isolated compounds
Outline: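 Reduction of the DPPH free radical by extracts, fractions or isolated compounds, done in 96-well format following a published procedure. Quercetin and ascorbic acid were positive controls and MeOH the negative control. Runs were in triplicate (n = 3), reported as mean ± SD. Total antioxidant capacity was expressed as trolox equivalent antioxidant capacity (TEAC).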

[1] = target: T1, porcine pancreatic lipase (PPL) (Sus scrofa, UniProt P00591); assay: Inhibition of pancreatic lipase; format: biochemical; conditions: read-out: lipase assay IC50, mean ± SD
T1 sequence (P00591 1-450): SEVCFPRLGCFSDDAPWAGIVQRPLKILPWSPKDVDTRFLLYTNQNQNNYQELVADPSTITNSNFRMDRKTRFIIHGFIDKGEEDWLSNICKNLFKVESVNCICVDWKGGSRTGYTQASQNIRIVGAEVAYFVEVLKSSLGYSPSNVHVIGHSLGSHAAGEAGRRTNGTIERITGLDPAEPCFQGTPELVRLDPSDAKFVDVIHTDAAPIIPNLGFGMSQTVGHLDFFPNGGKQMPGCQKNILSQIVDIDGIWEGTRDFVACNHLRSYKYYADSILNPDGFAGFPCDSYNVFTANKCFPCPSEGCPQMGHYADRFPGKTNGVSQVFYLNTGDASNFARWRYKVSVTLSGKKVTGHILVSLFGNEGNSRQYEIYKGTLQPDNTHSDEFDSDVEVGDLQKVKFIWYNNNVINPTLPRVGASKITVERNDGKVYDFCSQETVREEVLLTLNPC

α-glucosidase (yeast) = α-glucosidase (yeast) (Saccharomyces cerevisiae, UniProt P53341); assay: Inhibition of α-glucosidase; format: biochemical; conditions: read-out: α-glucosidase assay IC50; yeast enzyme; mean ± SD
[2] = system: formation of advanced glycation end products (AGEs), BSA-methylglyoxal model; assay: BSA-methylglyoxal antiglycation assay; format: biochemical, bovine; conditions: read-out: BSA-methylglyoxal model IC50; isolated compounds; mean ± SD
[3] = system: formation of advanced glycation end products (AGEs), BSA-fructose model; assay: BSA-fructose antiglycation assay; format: biochemical, bovine; conditions: read-out: BSA-fructose model IC50; isolated compounds; mean ± SD
[4] = system: formation of AGEs induced by glucose or methylglyoxal; conditions: at 100 μM; cited from earlier work

Sequence of α-glucosidase (yeast) (P53341 whole entry): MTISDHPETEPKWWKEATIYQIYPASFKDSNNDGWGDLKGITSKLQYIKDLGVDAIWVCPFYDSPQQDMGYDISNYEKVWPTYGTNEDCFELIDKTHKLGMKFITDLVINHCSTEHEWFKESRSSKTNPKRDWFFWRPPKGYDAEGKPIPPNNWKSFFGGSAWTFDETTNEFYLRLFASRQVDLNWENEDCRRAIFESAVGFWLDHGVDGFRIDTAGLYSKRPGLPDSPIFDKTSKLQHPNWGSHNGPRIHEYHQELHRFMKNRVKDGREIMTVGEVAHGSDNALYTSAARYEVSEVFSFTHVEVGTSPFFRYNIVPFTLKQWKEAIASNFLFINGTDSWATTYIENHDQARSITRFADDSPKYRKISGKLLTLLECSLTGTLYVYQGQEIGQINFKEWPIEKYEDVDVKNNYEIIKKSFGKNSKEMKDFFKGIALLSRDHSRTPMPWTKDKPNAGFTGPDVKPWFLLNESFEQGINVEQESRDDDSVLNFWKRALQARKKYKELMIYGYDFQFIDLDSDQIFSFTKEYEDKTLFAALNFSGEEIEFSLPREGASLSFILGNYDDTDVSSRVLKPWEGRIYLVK

Row | DPPH assay EC50 (DPPH assay; extracts/fractions) | IC50 [2] | IC50 [3] | Compound | FRAP assay TEAC (FRAP assay) | ABTS assay TEAC (ABTS assay) | DPPH assay TEAC (DPPH assay) | IC50 [1] | IC50 (α-glucosidase (yeast)) | efficacy against formation of AGEs [4]
1 | 2.76 ± 1.63 µg/mL |  |  | O=C1O[C@H]([C@@H](O)CO)C(O)=C1O [ascorbic acid, reference compound] | 1195.58 ± 4.41 μM TE/mM | 1132.84 ± 20.25 μM TE/mM | 802.73 ± 32.63 μM TE/mM |  |  | 
2 |  | > 1300 µM | 502 ± 70.9 µM | 12β-O-benzoyl 3β,8β,12β,14β,20-pentahydroxy-(20S)-pregn-5-ene-3-O-β-D-glucopyranosyl-(1 → 4)-O-β-D-digitaloside [compound 1] | 17.96 ± 4.25 μM TE/mM | 12.14 ± 14.86 μM TE/mM | 43.30 ± 3.12 μM TE/mM | > 100 µM | 920 ± 20 µM | 
3 |  |  |  | O=c1cc(-c2ccc(O)cc2)oc2cc(O)c([C@@H]3O[C@H](CO)[C@@H](O)[C@H](O)[C@H]3O)c(O)c12 [isovitexin] |  |  |  |  |  | over 85%
4 |  |  |  | O=c1cc(-c2ccc(O)cc2)oc2c([C@@H]3O[C@H](CO)[C@@H](O)[C@H](O)[C@H]3O)c(O)cc(O)c12 [vitexin] |  |  |  |  |  | over 85%
5 |  | 847.3 ± 1.04 µM | 50.6 ± 3.9 µM | O=c1c(O)c(-c2ccc(O)c(O)c2)oc2cc(O)cc(O)c12 [quercetin, reference compound] | 1373.75 ± 35.39 μM TE/mM | 1435.38 ± 14.02 μM TE/mM | 953.94 ± 4.17 μM TE/mM |  |  | 
6 |  | > 1300 µM | > 1300 µM | CC[C@H](CC[C@@H](C)[C@H]1CC[C@H]2[C@@H]3CC=C4C[C@@H](O)CC[C@]4(C)[C@H]3CC[C@]12C)C(C)C [β-sitosterol] | 13.50 ± 3.48 μM TE/mM | 3.42 ± 9.77 μM TE/mM | 37.87 ± 11.03 μM TE/mM |  |  | 
7 |  | > 1300 µM | 1032 ± 2.48 µM | CC[C@H](CC[C@@H](C)[C@H]1CC[C@H]2[C@@H]3CC=C4C[C@@H](O[C@@H]5O[C@H](CO)[C@@H](O)[C@H](O)[C@H]5O)CC[C@]4(C)[C@H]3CC[C@]12C)C(C)C [β-sitosterol-glucoside] | 66.21 ± 16.25 μM TE/mM | 11.81 ± 7.07 μM TE/mM | 36.27 ± 10.39 μM TE/mM |  |  | 

Row | Compound | DPPH assay EC50 (DPPH assay; extracts/fractions) | IC50 [2] | IC50 [3] | FRAP assay TEAC (FRAP assay) | ABTS assay TEAC (ABTS assay) | DPPH assay TEAC (DPPH assay) | IC50 [1] | IC50 (α-glucosidase (yeast)) | efficacy against formation of AGEs [4]
8 | CO[C@@H]1[C@@H](O)[C@H](O[C@H]2CC[C@@]3(C)C(=CC[C@]4(O)[C@@H]3CC[C@]3(C)[C@@H]([C@H](C)O[C@@H]5O[C@H](CO)[C@@H](O)[C@H](OC(=O)CC(C)C)[C@H]5O)CC[C@@]34O)C2)O[C@H](C)[C@@H]1O[C@@H]1O[C@H](CO)[C@@H](O)[C@H](O)[C@H]1O [compound 2, 3β,8β,14β,20-tetrahydroxy-(20S)-pregn-5-ene-3-O-β-D-glucopyranosyl-(1 → 4)-O-β-D-digitaloside-20-O-3-Isoval-β-D-glucopyranoside] |  | > 1300 µM |  | 23.08 ± 1.89 μM TE/mM | 9.19 ± 15.59 μM TE/mM | 30.27 ± 2.70 μM TE/mM | > 100 µM | 670 ± 10 µM | 
